{
  "source": "paper PMC12780024",
  "about": "(Nature Communications, 2025)",
  "key": {"[1]": {"system": "stomata (guard cells) of Arabidopsis leaves", "test": "Stomatal aperture measurement", "type": "cell-based, Arabidopsis thaliana", "how_it_was_run": "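Abaxial epidermis peeled from leaves of 3–4-week-old plants. Pore width and length measured by light microscopy and expressed as W/L ratio. n = 15 per time point, at least three independent experiments.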"}, "Arabidopsis leaves": {"system": "Arabidopsis leaves", "test": "Time-resolved stomatal conductance", "type": "in vivo, Arabidopsis thaliana", "how_it_was_run": "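Plants grown in short days (10/14 h) at 22 °C. Detached leaves equilibrated in an LI-6800 chamber until gsw was stable, then given 2 µM ABA. Chamber settings: 200 µmol m−2 s−1 light (90% red, 10% blue), 22 °C, 75% RH, 400 ppm CO2, […]. Time-resolved gsw reported as mean ± s.d. of at least three biological replicates.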"}, "[2]": {"system": "H2O2 accumulation in rosette leaves", "test": "DAB staining of H2O2 in leaves", "type": "in vivo, Arabidopsis thaliana", "settings": "2 h", "how_it_was_run": "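Four-week-old rosette leaves treated 2 h with test peptide (100 µM) or hormone control (1 µM), then immersed in freshly prepared 100 µg/ml DAB in the dark for 8 h. Fixed and bleached in ethanol/acetic acid/glycerol (3:1:1), rinsed with distilled water, and photographed on a white background for H2O2 staining.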"}, "SRK2E": {"system": "SRK2E", "test": "Protein mobility shift assay", "type": "cell-based, Arabidopsis thaliana", "settings": "wild type protoplasts, 1 μM, 30 min, Phos-Tag; diminished by phosphatase", "how_it_was_run": "(§1)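 Mesophyll protoplasts (6 × 10^4) transfected with 10 µg 35S::kinase-GFP plasmid and kept 18 h at 21 °C in W5 under continuous light. Treated with 1 µM peptide or ABA for up to 30 min, frozen, ground and lysed (Tris pH 7.5 buffer). Cleared lysate run on Phos-Tag SDS-PAGE and blotted with anti-GFP; tubulin as internal control. For dephosphorylation, lysate incubated with λ-phosphatase at 30 °C for 30 min, with or without NaF/NaVO3 inhibitors.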"}, "SRK2D": {"system": "SRK2D", "test": "Protein mobility shift assay", "type": "cell-based, Arabidopsis thaliana", "settings": "wild type protoplasts, 1 μM, 30 min, Phos-Tag; diminished by phosphatase", "how_it_was_run": "as §1"}, "[3]": {"settings": "cited from earlier work"}, "[4]": {"target": "BAM1 extracellular domain", "test": "Isothermal titration calorimetry", "type": "binding, Arabidopsis thaliana", "settings": "read-out: dissociation constant (Kd); ITC, MicroCal ITC200, 37 °C, 1 mM CLE5p into 0.1 mM GST-BAM1, 20 mM Tris-HCl pH 7.5, 25 mM NaCl, 5% glycerol; One Set of Sites; ± fitting errors; repeated twice", "how_it_was_run": "(§2)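 Recombinant GST-fused receptor protein, gel-filtered into titration buffer, titrated at 37 °C with sequential injections of test peptide at 180 s intervals. Cell stirred at 800 rpm, reference power 5 µcal/s. GST alone served as negative control. Data fitted to a one-set-of-sites model to give Kd, stoichiometry N, ΔG, ΔH and -TΔS.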"}, "[5]": {"target": "GHR1 extracellular domain", "test": "Isothermal titration calorimetry", "type": "binding, Arabidopsis thaliana", "settings": "read-out: dissociation constant (Kd); ITC, MicroCal ITC200, 37 °C, 1 mM CLE5p into 0.1 mM GST-GHR1, 20 mM Tris-HCl pH 7.5, 25 mM NaCl, 5% glycerol; One Set of Sites; ± fitting errors; repeated twice", "how_it_was_run": "as §2"}, "[6]": {"system": "Arabidopsis seedlings (primary root)", "test": "Primary root growth inhibition / LRR-RLK screening", "type": "in vivo, Arabidopsis thaliana", "settings": "0.75 µM CLE5p", "how_it_was_run": "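Arabidopsis lrr-rlk mutant seedlings were germinated on 1/2MS agar for 3 days. They were then transferred to 1/2MS agar containing 0.75 µM test peptide. Primary root length was measured after 3 days of peptide treatment.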"}, "[7]": {"target": "T1, GST-BAM1 (LRR repeats of BARELY ANY MERISTEM 1, N-terminal GST fusion) (Arabidopsis thaliana)", "T1 sequence (O49545 whole entry, looked up)": "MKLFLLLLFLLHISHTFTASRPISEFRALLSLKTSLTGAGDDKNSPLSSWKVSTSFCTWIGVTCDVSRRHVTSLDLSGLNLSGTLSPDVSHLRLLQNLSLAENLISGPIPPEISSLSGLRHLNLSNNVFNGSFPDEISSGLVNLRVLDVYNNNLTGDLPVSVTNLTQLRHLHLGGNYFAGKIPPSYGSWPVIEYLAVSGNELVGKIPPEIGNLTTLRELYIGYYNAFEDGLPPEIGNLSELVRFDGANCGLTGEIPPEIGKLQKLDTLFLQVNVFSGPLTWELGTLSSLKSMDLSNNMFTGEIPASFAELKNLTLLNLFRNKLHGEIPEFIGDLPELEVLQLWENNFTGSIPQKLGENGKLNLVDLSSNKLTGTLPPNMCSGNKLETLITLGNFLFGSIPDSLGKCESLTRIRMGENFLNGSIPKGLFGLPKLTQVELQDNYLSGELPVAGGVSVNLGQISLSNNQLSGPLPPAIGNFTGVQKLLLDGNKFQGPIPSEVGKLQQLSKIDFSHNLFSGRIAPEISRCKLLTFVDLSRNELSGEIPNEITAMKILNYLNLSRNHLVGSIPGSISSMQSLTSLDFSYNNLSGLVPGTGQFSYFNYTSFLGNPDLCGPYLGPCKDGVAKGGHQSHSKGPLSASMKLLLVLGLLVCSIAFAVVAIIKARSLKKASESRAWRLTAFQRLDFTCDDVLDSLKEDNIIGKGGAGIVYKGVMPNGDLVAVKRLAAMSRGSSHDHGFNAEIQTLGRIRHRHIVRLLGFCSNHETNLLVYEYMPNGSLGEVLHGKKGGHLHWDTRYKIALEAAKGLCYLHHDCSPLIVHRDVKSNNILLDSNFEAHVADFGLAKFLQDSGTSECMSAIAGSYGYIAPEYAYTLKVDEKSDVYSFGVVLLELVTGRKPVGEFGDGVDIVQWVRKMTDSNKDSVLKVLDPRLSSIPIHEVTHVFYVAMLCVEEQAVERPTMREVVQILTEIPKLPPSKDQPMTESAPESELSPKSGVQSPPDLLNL", "test": "ITC"}, "[8]": {"target": "T2, GST-GHR1 (LRR repeats of GUARD CELL HYDROGEN PEROXIDE-… 1, N-terminal GST fusion) (Arabidopsis thaliana)", "T2 sequence (C0LGQ9 whole entry, looked up)": "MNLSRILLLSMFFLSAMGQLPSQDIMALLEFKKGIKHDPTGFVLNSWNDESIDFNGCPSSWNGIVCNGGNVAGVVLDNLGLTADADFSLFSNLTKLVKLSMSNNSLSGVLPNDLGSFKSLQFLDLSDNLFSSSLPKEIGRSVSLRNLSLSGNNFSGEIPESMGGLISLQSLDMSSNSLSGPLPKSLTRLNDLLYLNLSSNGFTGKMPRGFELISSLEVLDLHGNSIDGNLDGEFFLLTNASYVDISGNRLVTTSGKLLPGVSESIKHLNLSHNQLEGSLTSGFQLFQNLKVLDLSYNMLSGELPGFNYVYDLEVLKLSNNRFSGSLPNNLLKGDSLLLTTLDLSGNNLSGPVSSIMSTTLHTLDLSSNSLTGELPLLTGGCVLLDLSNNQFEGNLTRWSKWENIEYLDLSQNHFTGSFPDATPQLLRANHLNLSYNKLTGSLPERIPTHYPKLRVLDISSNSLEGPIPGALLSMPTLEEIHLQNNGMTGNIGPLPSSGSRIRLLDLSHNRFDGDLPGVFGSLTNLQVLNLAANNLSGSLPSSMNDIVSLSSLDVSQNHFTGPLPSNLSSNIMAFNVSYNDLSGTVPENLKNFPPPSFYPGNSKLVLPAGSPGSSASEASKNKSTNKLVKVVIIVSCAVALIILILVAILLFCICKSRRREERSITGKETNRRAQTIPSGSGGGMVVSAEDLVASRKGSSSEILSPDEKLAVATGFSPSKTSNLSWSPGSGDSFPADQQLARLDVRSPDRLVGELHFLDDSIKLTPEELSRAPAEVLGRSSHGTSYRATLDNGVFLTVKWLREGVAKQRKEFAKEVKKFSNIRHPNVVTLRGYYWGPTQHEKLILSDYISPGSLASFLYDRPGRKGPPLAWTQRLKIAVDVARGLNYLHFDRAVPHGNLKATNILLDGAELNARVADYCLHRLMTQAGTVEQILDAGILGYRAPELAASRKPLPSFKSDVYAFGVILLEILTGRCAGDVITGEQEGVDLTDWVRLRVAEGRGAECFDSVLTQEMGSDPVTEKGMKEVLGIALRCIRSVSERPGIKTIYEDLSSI", "test": "ITC"}},
  "note": "Square brackets hold non-standard residues; d marks the D form. Ends that are not written are not given here. Hyp = O=C(O)[C@@H]1C[C@@H](O)CN1",
  "data": [
    {"molecule": "CC1=CC(=O)CC(C)(C)[C@@]1(O)/C=C/C(C)=C\\C(=O)O", "note": "[ABA, abscisic acid]", "values": [
      {"measurement": "stomatal closure", "setting": "[1]; cle5-1 and bam1-3ghr1 leaves, 2 µM ABA, 30 min", "result": "failed to induce stomatal closure"},
      {"measurement": "stomatal conductance response to ABA", "setting": "Arabidopsis leaves; 35S::SRK2E(Triple A)/srk2e leaves, 2 µM ABA", "result": "insensitive to the ABA treatment"},
      {"measurement": "stomatal conductance response to ABA", "setting": "Arabidopsis leaves; 35S::SRK2E/srk2e leaves, 2 µM ABA, compared to srk2e", "result": "decreased rapidly"},
      {"measurement": "stomatal conductance response to ABA", "setting": "Arabidopsis leaves; bam1-3, ghr1, bam1-3ghr1 leaves, 2 µM ABA", "result": "insensitive to the ABA-induced reduction of stomatal conductance"},
      {"measurement": "stomatal conductance response to ABA", "setting": "Arabidopsis leaves; cle5-1 leaves, 2 μM ABA", "result": "insensitive to ABA treatment"},
      {"measurement": "stomatal conductance response to ABA", "setting": "Arabidopsis leaves; pGC1::CLE5/cle5-1 leaves (stomata-specific CLE5), 2 μM ABA", "result": "sufficient to elicit ABA-induced stomatal closure"},
      {"measurement": "stomatal conductance response to ABA", "setting": "Arabidopsis leaves; wild type and pCLE5::CLE5/cle5-1 leaves, 2 μM ABA", "result": "began to close their stomata promptly after ABA application"},
      {"measurement": "H2O2 accumulation (DAB staining)", "setting": "[2]; 1 µM ABA", "result": "induced H2O2 accumulation"},
      {"measurement": "SRK2E-GFP mobility shift (phosphorylation)", "setting": "SRK2E", "result": "a distinct band shift was detected"},
      {"measurement": "SRK2D-GFP mobility shift (phosphorylation)", "setting": "SRK2D", "result": "a distinct band shift was detected"},
      {"measurement": "stomatal closure", "setting": "[3]", "result": "induce rapid stomatal closure"}
    ]},
    {"molecule": "CLE25p: root-derived CLE peptide transported from roots to leaves (RKVPNGPDPIHN; ends and bridges not checked; UniProt Q8LFL4 58-69, looked up)", "values": [
      {"measurement": "drought stress response", "setting": "[3]; root-derived, transported from roots to leaves", "result": "promotes drought stress resistance by stimulating ABA biosynthesis"}
    ]},
    {"molecule": "CLE5p: mature CLE5 dodecapeptide, hydroxyproline at residues 4 and 7, non-arabinosylated (RVS[Hyp]GG[Hyp]DPQHH)", "values": [
      {"measurement": "stomatal closure", "setting": "[1]; rbohDrbohF double mutant leaves", "result": "induced stomatal closure"},
      {"measurement": "Kd", "setting": "[4]", "result": 2.52, "unit": "µM"},
      {"measurement": "Kd", "setting": "[5]", "result": 7.39, "unit": "µM"},
      {"measurement": "H2O2 accumulation (DAB staining)", "setting": "[2]; 100 µM CLE5p, detached leaves", "result": "no hydrogen peroxide (H2O2) accumulation"},
      {"measurement": "root growth inhibition, in words", "setting": "[6]; bam1-3, ghr1, bam1-3ghr1 seedlings", "result": "Neither single bam1-3 and ghr1 nor double bam1-3ghr1 mutants showed significant growth defects"},
      {"measurement": "root growth inhibition, in words", "setting": "[6]; bam3 and wild type seedlings", "result": "sensitive to the CLE5p-induced root growth inhibition"}
    ]},
    {"molecule": "RVS[Hyp]GG[Hyp]DPQHH", "note": "[CLE5 dodecapeptide (CLE5p)]", "values": [
      {"measurement": "Kd", "setting": "[7]", "result": 2.52, "unit": "µM"},
      {"measurement": "Kd", "setting": "[8]", "result": 7.39, "unit": "µM"}
    ]}
  ]
}
